From ChEMBL document CHEMBL1126145, “Phenyl-substituted analogues of oxotremorine as muscarinic antagonists” (J Med Chem, 1992)

Key:
[1] = species on record: Mus musculus; experiment: Antimuscarinic activity on the intact mice.(Dose required to double the dose of oxotremorine inducing a predetermined tremor intensity.); type: functional
Method in brief: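 Male Swiss-Webster mice (24-32 g). Antagonist given i.p. at 200 µmol/kg to groups of ≥6 mice; 6 untreated controls. 20 min later, the i.v. oxotremorine ED50 was estimated by the up-and-down method, with intermittent spontaneous (grade 2) tremor as endpoint. Active compounds were tested at two further doses. The dose doubling the oxotremorine ED50 was found by linear regression of ED50 vs antagonist dose (including zero).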

[2] = molecular target: Muscarinic acetylcholine receptor; experiment: Inhibition of [3H]N-methylscopolamine binding to muscarinic acetylcholine receptor of rat cerebral cortex.; type: tissue-based
Method in brief: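 Male Sprague-Dawley rat (200-300 g) cortex homogenized in 50 mM Na-K phosphate pH 7.4, spun 30000g, resuspended at 10 mg wet tissue/mL. Incubated with (-)-[3H]NMS 0.3 nM plus competitor for 30 min at 30 °C; filtration assay. IC50 from one-site nonlinear fit, converted to Ki by Cheng-Prusoff. Three experiments, each in triplicate.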

[3] = molecular target: Muscarinic acetylcholine receptor; experiment: Determination of dissociation constant from antimuscarinic activity on isolated guinea pig ileum.; type: tissue-based, Cavia porcellus

Row | SMILES | Tremorolytic dose [1] [µM/kg] | Ki [2] [nM] | Kd [3] [nM]
1 | CC(C#CCN1CCCC1)N1C(=O)CCC1=O (stereo unspecified) | 1.2 | – | –
2 | CN(CC#CCN1CCCC1)C(=O)Cc1ccccc1 | >200 | 5200 | 20500
3 | O=C1CC(c2ccccc2)CN1CC#CCN1CCCC1 (stereo unspecified) | >200 | 5770 | 15220
4 | CC(=O)N(C)C(C#CCN1CCCC1)c1ccccc1 (stereo unspecified) | 17.4 | 310 | 620
5 | O=C1CCC(=O)N1C(C#CCN1CCCC1)c1ccccc1 (stereo unspecified) | 7.29 | 120 | 100
6 | O=C1CCC(c2ccccc2)N1CC#CCN1CCCC1 (stereo unspecified) | 55.6 | 540 | 850
7 | CN1[C@@H]2CC[C@H]1C[C@@H](OC(=O)C(CO)c1ccccc1)C2 (stereo partly specified) [ATROPINE] | 0.9 | – | –
8 | O=C1CCCN1CC#CCN1CCC(c2ccccc2)C1 (stereo unspecified) | 122 | 2400 | 8100
9 | CC(=O)N(C)C(C)C#CCN1CCCC1 (stereo unspecified) | 0.6 | – | –
10 | CC(C#CCN1CCCC1)N1CCCC1=O (stereo unspecified) | 0.5 | – | 91
11 | CC(=O)N(CC#CCN1CCCC1)Cc1ccccc1 | 154 | 1290 | 5890
12 | O=C1C(c2ccccc2)CCN1CC#CCN1CCCC1 (stereo unspecified) | >200 | 6910 | 11210
13 | CN(C(=O)C(F)(F)F)C(C#CCN1CCCC1)c1ccccc1 (stereo unspecified) | 26.5 | 230 | 500
14 | O=C1CCCN1C(C#CCN1CCCC1)c1ccccc1 (stereo unspecified) | 8.93 | 110 | 200
15 | CC1CCC(=O)N1CC#CCN1CCCC1 (stereo unspecified) | 0.4 | – | –
